One assay concerns the target T1, Nitric oxide synthase 3 (Homo sapiens, UniProt P29474).
T1 sequence (P29474 whole entry): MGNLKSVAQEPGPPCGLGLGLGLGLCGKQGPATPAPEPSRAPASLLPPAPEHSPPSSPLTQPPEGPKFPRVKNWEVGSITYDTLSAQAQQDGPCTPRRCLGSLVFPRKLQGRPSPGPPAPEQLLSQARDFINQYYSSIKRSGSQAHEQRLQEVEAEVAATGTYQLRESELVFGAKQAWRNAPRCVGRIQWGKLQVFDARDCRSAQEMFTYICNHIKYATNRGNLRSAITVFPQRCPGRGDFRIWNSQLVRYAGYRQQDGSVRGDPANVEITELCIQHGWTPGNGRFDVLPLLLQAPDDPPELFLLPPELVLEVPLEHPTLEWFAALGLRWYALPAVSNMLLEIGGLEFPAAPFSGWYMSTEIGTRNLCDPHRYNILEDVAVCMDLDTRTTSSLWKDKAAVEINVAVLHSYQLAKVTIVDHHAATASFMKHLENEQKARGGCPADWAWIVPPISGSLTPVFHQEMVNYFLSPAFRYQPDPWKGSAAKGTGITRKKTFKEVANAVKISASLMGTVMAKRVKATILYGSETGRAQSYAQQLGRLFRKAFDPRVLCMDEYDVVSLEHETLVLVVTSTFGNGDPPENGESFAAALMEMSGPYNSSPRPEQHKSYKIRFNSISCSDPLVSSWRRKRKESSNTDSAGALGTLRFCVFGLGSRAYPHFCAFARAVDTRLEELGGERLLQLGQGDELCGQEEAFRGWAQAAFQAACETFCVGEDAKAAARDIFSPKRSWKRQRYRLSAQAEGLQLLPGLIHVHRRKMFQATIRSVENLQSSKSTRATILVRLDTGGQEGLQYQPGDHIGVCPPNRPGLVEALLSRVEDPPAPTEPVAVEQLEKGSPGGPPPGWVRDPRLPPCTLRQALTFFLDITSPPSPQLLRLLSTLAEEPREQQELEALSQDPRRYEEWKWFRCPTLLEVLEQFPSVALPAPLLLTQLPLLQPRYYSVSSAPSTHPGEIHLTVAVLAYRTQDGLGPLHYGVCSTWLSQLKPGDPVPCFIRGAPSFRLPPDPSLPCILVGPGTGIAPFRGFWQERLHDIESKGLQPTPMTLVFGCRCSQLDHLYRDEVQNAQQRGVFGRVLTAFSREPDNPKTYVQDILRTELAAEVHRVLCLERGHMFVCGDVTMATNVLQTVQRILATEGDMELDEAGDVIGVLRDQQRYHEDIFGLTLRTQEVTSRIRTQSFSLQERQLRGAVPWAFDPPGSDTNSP
The assay can be described thus: Inhibition of human endothelial Nitric Oxide Synthase expressed in Sf-21 cells. Further details: species or system Sf21. The method in brief:
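Human eNOS was overexpressed in Sf-21 insect cells by infection with baculovirus carrying heNOS cDNA, then partially purified on 2',5'-ADP-Sepharose. Activity was read as [14C]-L-arginine to L-citrulline conversion at several inhibitor and L-arginine levels. Ki and mode of inhibition came from Dixon and Lineweaver–Burk plots.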

The target in assay [1] is T2, Nitric oxide synthase 3 (Homo sapiens) (UniProt P29474).
T2 sequence (whole entry): T1 sequence (P29474 whole entry)
Put plainly: Selectivity was evaluated as the rate of the IC50 values for Endothelial Nitric Oxide Synthase and Inducible nitric oxide synthase.

Assay [2] deals with T3, Nitric oxide synthase, inducible (Homo sapiens, UniProt P35228). Put plainly: Concentration required to inhibit Inducible nitric oxide synthase over expressed in A549 cells. The assay is classed as cell-based. A digest of the protocol: (§1)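 Human iNOS was induced in A549 cells by LPS plus cytokines (10 ng/mL TNF-a, 5 ng/mL IL-1b, 100 ng/mL interferon-g), then partially purified on 2',5'-ADP-Sepharose. Activity was read as conversion of [14C]-L-arginine to L-citrulline at several inhibitor and L-arginine levels. Ki and mode of inhibition came from Dixon and Lineweaver–Burk plots.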

The target of assay [3] is Nitric oxide synthase (inducible and endothelial) (Homo sapiens) (UniProt P35228+P29474). The assay can be described thus: Selectivity was evaluated as the rate of the IC50 values for heNOS and hiNOS. It counts as protein assay.
The target of assay [4] is T3, Nitric oxide synthase, inducible. Put plainly: Concentration required to inhibit human Inducible nitric oxide synthase over expressed in A549 cells. The assay is classed as cell-based. The method in brief: as §1
The test system of assay [5] is Mus musculus. Put plainly: Maximum tolerated dose (MTD) at which no death was observed within 24 hr after intravenous administration. It counts as functional. The method in brief: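 Normal mice (mouse acute toxicity) given a single intravenous dose of test compound. MTD taken as the maximum dose at which no death was observed within 24 h after injection.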
Assay [6] addresses T4, Nitric oxide synthase, inducible (Mus musculus, UniProt P29477).
T4 sequence (P29477 whole entry): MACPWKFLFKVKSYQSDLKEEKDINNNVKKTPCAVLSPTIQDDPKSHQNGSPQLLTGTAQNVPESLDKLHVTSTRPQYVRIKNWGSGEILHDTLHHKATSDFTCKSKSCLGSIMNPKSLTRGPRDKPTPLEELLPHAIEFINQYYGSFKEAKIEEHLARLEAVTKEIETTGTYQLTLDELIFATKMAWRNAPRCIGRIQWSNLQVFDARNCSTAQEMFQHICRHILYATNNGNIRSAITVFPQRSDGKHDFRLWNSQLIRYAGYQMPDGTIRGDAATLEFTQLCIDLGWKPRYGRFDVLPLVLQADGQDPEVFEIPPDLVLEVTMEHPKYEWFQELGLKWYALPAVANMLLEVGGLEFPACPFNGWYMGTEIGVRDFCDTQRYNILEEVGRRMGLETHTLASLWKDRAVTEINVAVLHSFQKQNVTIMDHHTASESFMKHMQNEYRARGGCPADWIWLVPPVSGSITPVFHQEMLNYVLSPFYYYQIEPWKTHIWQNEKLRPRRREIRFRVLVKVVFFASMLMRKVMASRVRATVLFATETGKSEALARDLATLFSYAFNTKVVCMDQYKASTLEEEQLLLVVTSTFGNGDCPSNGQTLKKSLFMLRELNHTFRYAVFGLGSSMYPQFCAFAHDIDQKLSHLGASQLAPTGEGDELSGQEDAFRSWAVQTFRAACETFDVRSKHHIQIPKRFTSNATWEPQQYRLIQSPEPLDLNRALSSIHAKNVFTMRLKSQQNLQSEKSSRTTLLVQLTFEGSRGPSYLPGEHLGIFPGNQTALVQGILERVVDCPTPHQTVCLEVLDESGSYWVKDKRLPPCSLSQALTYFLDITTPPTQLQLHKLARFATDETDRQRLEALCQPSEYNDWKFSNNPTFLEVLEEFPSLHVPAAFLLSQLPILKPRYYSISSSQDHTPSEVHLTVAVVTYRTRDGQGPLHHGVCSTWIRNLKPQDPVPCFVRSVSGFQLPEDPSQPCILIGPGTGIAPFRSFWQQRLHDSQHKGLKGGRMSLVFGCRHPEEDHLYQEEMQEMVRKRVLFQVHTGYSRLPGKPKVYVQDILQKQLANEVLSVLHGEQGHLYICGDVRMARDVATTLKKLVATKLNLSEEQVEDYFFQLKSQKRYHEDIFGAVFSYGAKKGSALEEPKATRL
The assay can be described thus: The concentration required for inhibition of Inducible nitric oxide synthase in mouse. The method in brief: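 Enzyme was commercially purchased recombinant mouse iNOS, tested for inhibition by the test compounds.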

The nature of assay [7]: Ratio of MTD/ID50 for NOx accumulation in mice. It counts as functional. The method in brief:
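Balb/c mice, 7 weeks old, got LPS 10 mg/kg iv, then test compound or saline sc 3 h later. Plasma was taken from the abdominal aorta at 6 h, and NOx accumulated over 3 h was measured. ID50 is the sc dose halving LPS-induced NOx. MTD is the highest iv dose in normal mice with no death within 24 h. Ratio is MTD/ID50.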

Assay [8] deals with Mus musculus. Put plainly: The dose required for 50% inhibition of NOx accumulation in mice induced by LPS treatment after subcutaneous administration. It counts as functional. Conditions: sc, read-out: ID50 (the source's name).

What is called IC50 is the concentration needed to halve the response being measured. The MTD is the largest dose that counted as tolerated. Lower therefore signals poorer tolerability.

T3 sequence (P35228 whole entry): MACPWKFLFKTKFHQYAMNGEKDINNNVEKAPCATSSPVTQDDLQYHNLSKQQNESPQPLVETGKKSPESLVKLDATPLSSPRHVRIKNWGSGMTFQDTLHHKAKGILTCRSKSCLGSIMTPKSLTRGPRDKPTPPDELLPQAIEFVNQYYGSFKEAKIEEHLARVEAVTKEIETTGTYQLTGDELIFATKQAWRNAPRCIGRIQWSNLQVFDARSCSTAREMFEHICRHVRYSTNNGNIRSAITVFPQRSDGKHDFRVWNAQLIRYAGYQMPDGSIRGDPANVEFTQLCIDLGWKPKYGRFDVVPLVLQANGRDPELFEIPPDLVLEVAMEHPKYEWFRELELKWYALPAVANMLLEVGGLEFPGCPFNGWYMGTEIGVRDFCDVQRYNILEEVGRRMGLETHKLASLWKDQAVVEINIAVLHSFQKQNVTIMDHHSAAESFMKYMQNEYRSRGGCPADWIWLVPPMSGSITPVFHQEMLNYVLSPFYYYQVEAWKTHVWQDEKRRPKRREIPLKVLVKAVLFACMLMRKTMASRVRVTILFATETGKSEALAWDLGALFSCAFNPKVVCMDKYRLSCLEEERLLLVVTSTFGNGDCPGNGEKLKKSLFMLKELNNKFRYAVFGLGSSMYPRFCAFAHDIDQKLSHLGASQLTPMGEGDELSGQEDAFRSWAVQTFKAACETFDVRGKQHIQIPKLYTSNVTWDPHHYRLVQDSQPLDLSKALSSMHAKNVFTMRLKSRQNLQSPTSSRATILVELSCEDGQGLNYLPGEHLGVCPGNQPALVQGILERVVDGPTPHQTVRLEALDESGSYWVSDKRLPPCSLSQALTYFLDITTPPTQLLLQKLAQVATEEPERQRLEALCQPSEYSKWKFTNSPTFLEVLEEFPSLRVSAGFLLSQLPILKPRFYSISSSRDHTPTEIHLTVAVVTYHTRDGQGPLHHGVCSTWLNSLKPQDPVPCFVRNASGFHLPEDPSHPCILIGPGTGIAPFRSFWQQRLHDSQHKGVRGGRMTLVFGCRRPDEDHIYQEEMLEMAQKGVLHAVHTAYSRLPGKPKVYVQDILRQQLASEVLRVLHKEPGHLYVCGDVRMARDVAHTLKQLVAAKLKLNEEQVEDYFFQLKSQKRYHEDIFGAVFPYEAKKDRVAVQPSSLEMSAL

`CC1=CC(N)=NC(C)C1` (centres undefined): the IC50 at Nitric oxide synthase 3 amounted to 0.24 µM; in assay [2] it was 0.18 µM. In addition, the Ratio in assay [1] was 1.3.
In the case of `CCC1=CC(=N)NCC1`, the IC50 against Nitric oxide synthase 3 was 1.5 µM; in [4] it was 1.2 µM. Also, the Ratio in assay [3] is 1.3.
For `CC1=CC(N)=NCC1`, the MTD with Mus musculus [5] was determined as 20 mg/kg. For the same compound, the IC50 was determined as 0.022 µM in [6], 0.23 µM at Nitric oxide synthase 3 and 0.2 µM in assay [4]. Besides, the Ratio in assay [3] was 1.2; in [7], 130. The ED50 with Mus musculus [8] came to 0.16 mg/kg.
For `CCCC1CC(C)=CC(N)=N1` (centres undefined), the MTD with Mus musculus [5] is 5 mg/kg. Further, the IC50 in assay [6] worked out at 0.1 µM; against Nitric oxide synthase 3 it was 0.58 µM; in assay [4] it was 0.06 µM. In addition, the Ratio in assay [3] came to 9.7; in assay [7], 14. Further, in the assay with Mus musculus [8], the ED50 is 0.36 mg/kg.
Take `CC1=CC(N)=N[C@@H]2CCCC[C@H]12`: the concentration for half-maximal inhibition (IC50) turned out to be 7.4 µM against Nitric oxide synthase 3 and 1.4 µM in [4]. The Ratio in assay [3] came to 5.3.
In the case of `CC1=CC(N)=NCC1C` (centres undefined), the figures for the IC50 (against Nitric oxide synthase 3; in [2]) were 0.52 µM and 0.51 µM, respectively. Also, in assay [1], the Ratio worked out at 1.
Take `CC1=CC(N)=N[C@@H]2CCC[C@H]12`: the IC50 was 0.51 µM on Nitric oxide synthase 3 and 0.17 µM in [4]. Also, in assay [3], the Ratio was determined as 3.
`CC1(C)C=CC(N)=NC1`: the IC50 came to 31 µM on Nitric oxide synthase 3 and 2.8 µM in assay [4]. The Ratio in [3] was 11.1.
Regarding `CC1=CCN=C(N)C1`, the IC50 is 0.44 µM at Nitric oxide synthase 3 and 0.7 µM in assay [4]. In assay [3], the Ratio amounted to 0.6.
Turning to `C=CCC1CC(C)=CC(N)=N1` (centres undefined), the MTD in the assay with Mus musculus [5] was found to be 5 mg/kg. In assay [6], this compound displayed an IC50 of 0.025 µM. The Ratio in assay [3] is 7.2. Also, the ED50 with Mus musculus [8] is 0.16 mg/kg.
As to `CC1=C(C)C(N)=NCC1`, the IC50 on Nitric oxide synthase 3 was determined as 0.32 µM; in assay [4] it was 0.31 µM. Also, the Ratio in assay [3] was found to be 1.
As for `CC1=CC(N)=NCC1(C)C`, in the assay with Mus musculus [5], the MTD worked out at 20 mg/kg. Moreover, the values for the 50% inhibitory concentration (IC50) (in assay [6]; at Nitric oxide synthase 3; in [4]) were 0.1 µM, 2.1 µM and 0.42 µM, respectively. Also, the Ratio in [3] is 5; in assay [7], 71. Besides, in the assay on Mus musculus [8], the ED50 was determined as 0.28 mg/kg.

These data come from ChEMBL document CHEMBL1136028, “Design and synthesis of orally bioavailable inhibitors of inducible nitric oxide synthase. Part 1: synthesis and biological evaluation of dihydropyridin-2-imines” (Bioorg Med Chem Lett, 2002).
